Measurements gathered from unrelated publications.
Each line is one published result; the experiments were not run side by side.
Cell line: MOLT-4
Observed: cell growth or viability

| SMILES | assay | setting | IC50 |
| --- | --- | --- | --- |
| Cc1ncsc1-c1ccc([C@H](C)NC(=O)[C@@H]2C[C@@H](O)CN2C(=O)[C@@H](NC(=O)CCCCCS(=O)(=O)NC(=O)c2nc(N3CCc4cccc(C(=O)Nc5nc6ccccc6s5)c4C3)ccc2-c2cnn(CC34CC5CC(CC(C5)C3)C4)c2C)C(C)(C)C)cc1 | MTS | 48 h | 0.004 µM |
| CN1CCC(NC2CCc3[nH]c4c(C(N)=O)ccc(-c5ccccc5Cl)c4c3C2)CC1 (centres unmarked) |  | 96 h | 0.0187 µM |
| Cc1ncsc1-c1ccc([C@H](C)NC(=O)[C@@H]2C[C@@H](O)CN2C(=O)[C@@H](NC(=O)CCCCCCS(=O)(=O)NC(=O)c2nc(N3CCc4cccc(C(=O)Nc5nc6ccccc6s5)c4C3)ccc2-c2cnn(CC34CC5CC(CC(C5)C3)C4)c2C)C(C)(C)C)cc1 | MTS | 48 h | 0.0045 µM |
| COc1ccc(Nc2ncnc3c2ncn3Cc2ccc(C(=O)Nc3ccccc3N)cc2)cc1 | MTT | 72 h | 0.61 µM |
| COc1cccc2c1C(=O)c1c(O)c3c(c(O)c1C2=O)C[C@@](O)(C(=O)CO)C[C@@H]3O[C@H]1C[C@H](N)[C@H](O)[C@H](C)O1 |  | 96 h | 0.00261 µM |
| O=C(NO)c1ccc(Cn2cnc3c(Nc4ccc(Cl)cc4)ncnc32)cc1 | MTT | 72 h | 0.19 µM |
| CCS(=O)(=O)NC(=O)c1nc(N2CCc3cccc(C(=O)Nc4nc5ccccc5s4)c3C2)ccc1-c1cnn(CC23CC4CC(CC(C4)C2)C3)c1C | MTS | 48 h | 0.0051 µM |
| Cc1nc(Nc2ncc(C(=O)Nc3c(C)cccc3Cl)s2)cc(N2CC[C@H](O)C2)n1 | ATP luminescence | 72 h | > 10 µM |
| O=C(CSc1nc2ccccc2s1)N/N=C/c1ccc(OCC(=O)Nc2cccc(Br)c2)cc1 | MTS | 72 h | > 100 µM |
| COc1ccc(Nc2ncnc3c2ncn3Cc2ccc(C(=O)NO)cc2)cc1 | MTT | 72 h | 0.46 µM |
| COc1cc([C@@H]2c3cc4c(cc3[C@@H](O[C@@H]3O[C@@H]5CO[C@@H](C)O[C@H]5[C@H](O)[C@H]3O)[C@H]3COC(=O)[C@H]23)OCO4)cc(OC)c1O | MTS | 72 h | 0.18 µM |
| O=C(NO)c1ccc(Cn2cnc3c(Nc4ccc(F)c(Cl)c4)ncnc32)cc1 | MTT | 72 h | 0.66 µM |
| O=C(CSc1nc2ccccc2s1)N/N=C/c1ccc(OCC(=O)Nc2ccc(Br)cc2)cc1 | MTS | 72 h | > 100 µM |
| Cc1c(-c2ccc(N3CCc4cccc(C(=O)Nc5nc6ccccc6s5)c4C3)nc2C(=O)O)cnn1CC12CC3CC(C1)CC(C(=O)NCCCCCCCCCCCCNc1cccc4c1C(=O)N(C1CCC(=O)NC1=O)C4=O)(C3)C2 (centres unmarked) | MTS | 48 h | 0.0494 µM |
